Drawing on ChEMBL document CHEMBL4152217, “Quinonoid compounds via reactions of lawsone and 2-aminonaphthoquinone with α-bromonitroalkenes and nitroallylic acetates: Structural diversity by C-ring modification and cytotoxic evaluation against cancer cells” (Eur J Med Chem, 2018), this text covers IC50 for 27 compounds.

For one test, the system named is PC-3. Kind of test: Cytotoxicity against human PC3 cells assessed as reduction in cell viability after 72 hrs by MTT assay. The settings on record: PC-3, 72 h. The format is functional, cell-based. A digest of the protocol: (§1)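 MTT viability assay. Cancer lines grown in RPMI 1640 and L929 fibroblasts in DMEM, each with 10% FBS, 2 mM glutamine, penicillin/streptomycin, 37 °C, 5% CO2. PBMC were taken from healthy donors by density-gradient centrifugation, kept in RPMI with 20% FBS and stimulated with 2% phytohemagglutinin. Cells were exposed 72 h (0.01–27.32 µM). MTT 0.5 mg/mL for 3 h, absorbance read at 550 nm. IC50 with 95% CI from nonlinear regression; triplicate, ≥3 independent experiments.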
For orientation: Formazan colour is commonly taken as a measure of viable cells.

A further test concerns HCT-116. The test can be described thus: Cytotoxicity against human HCT116 cells assessed as reduction in cell viability after 72 hrs by MTT assay. The format is functional, cell-based. The conditions noted are these: HCT-116, 72 h. A digest of the protocol:
as §1

The next test concerns HL-60. The test can be described thus: Cytotoxicity against human HL60 cells assessed as reduction in cell viability after 72 hrs by MTT assay. The format is functional, cell-based. The settings on record: HL-60, 72 h. The method in brief:
as §1

The next test concerns SF-295. Kind of test: Cytotoxicity against human SF295 cells assessed as reduction in cell viability after 72 hrs by MTT assay. The settings on record: SF-295, 72 h.
Another test has as its system NCI-H460. The test can be described thus: Cytotoxicity against human NCI-H460 cells assessed as reduction in cell viability after 72 hrs by MTT assay. The conditions noted are these: NCI-H460, 72 h.
In another test the test system is L929. Kind of test: Cytotoxicity against mouse L929 cells assessed as reduction in cell viability after 72 hrs by MTT assay. The format is cell-based. The settings on record: L929, 72 h. A digest of the protocol: as §1
A further test relates to PBMC. Kind of test: Cytotoxicity against human PBMC cells assessed as reduction in cell viability after 72 hrs by MTT assay.

Molecules are shown by their SMILES.

One may read the IC50 as the concentration that inhibits the measured activity by half. For `COc1ccc(-n2cc(-c3ccccc3)c3c2C(=O)c2ccccc2C3=O)cc1`, the IC50 with PC-3, in the test with HCT-116, in the test on HL-60, in the test on SF-295, in the test with NCI-H460 and in the test on L929 was greater than 13.2 µM throughout. The IC50 in the test with PBMC is greater than 13.2 µM.

As to `COc1ccc(-n2cc(-c3ccc(F)cc3)c3c2C(=O)c2ccccc2C3=O)cc1`, the 50% inhibitory concentration (IC50) in the test on PC-3, in the test with HCT-116, with HL-60, with SF-295, in the test on NCI-H460 and in the test on L929 was greater than 12.6 µM in each case. Besides, in the test with PBMC, the IC50 is greater than 12.6 µM.

With `COc1ccc(-c2cn(-c3ccccc3)c3c2C(=O)c2ccccc2C3=O)cc1`, the IC50 with PC-3, with HCT-116, with HL-60, in the test with SF-295, with NCI-H460 and with L929 was greater than 13 µM throughout. Further, the IC50 with PBMC was greater than 13 µM.

Regarding `CCOC(=O)Cc1oc2c(c1-c1ccccc1)C(=O)c1ccccc1C2=O`, the concentration for half-maximal inhibition (IC50) in the test on PC-3 is greater than 13.9 µM; in the test on HCT-116, 12.5 µM; in the test with HL-60, 8.38 µM; with SF-295, greater than 13.9 µM; in the test with NCI-H460 it was 8.86 µM; in the test with L929 it was greater than 13.9 µM. Further, the IC50 in the test with PBMC is greater than 13.9 µM.

For `COc1ccc(-n2cc(-c3ccc(C)cc3)c3c2C(=O)c2ccccc2C3=O)cc1`, the IC50 with PC-3, in the test with HCT-116, in the test with HL-60, with SF-295, in the test on NCI-H460 and with L929 was greater than 12.7 µM in each case. Also, the IC50 in the test with PBMC is greater than 12.7 µM.

With `CCOC(=O)Cc1oc2c(c1/C=C/c1ccccc1)C(=O)c1ccccc1C2=O`, the IC50 is greater than 13 µM in the test with PC-3; greater than 13 µM in the test on HCT-116; 10.7 µM with HL-60; greater than 13 µM with SF-295; greater than 13 µM with NCI-H460; greater than 13 µM in the test with L929. In addition, the IC50 in the test on PBMC was greater than 13 µM.

As to `CCOC(=O)Cc1c(-c2ccc(OC)c(OC)c2)c2c(n1-c1ccc(Br)cc1)C(=O)c1ccccc1C2=O`, the IC50 in the test on PC-3 is greater than 17.4 µM; in the test on HCT-116, greater than 17.4 µM; with HL-60 it was greater than 17.4 µM; with SF-295, 6.45 µM; in the test with NCI-H460 it was greater than 17.4 µM; with L929, greater than 17.4 µM. The IC50 in the test with PBMC is greater than 17.4 µM.

As for `CCOC(=O)Cc1c(-c2ccc(OC)c(OC)c2)c2c(n1-c1cccc(Br)c1)C(=O)c1ccccc1C2=O`, the IC50 with PC-3, in the test on HCT-116, in the test on HL-60, in the test with SF-295, with NCI-H460 and in the test on L929 was greater than 8.72 µM each time. Besides, the IC50 in the test with PBMC is greater than 8.72 µM.

Consider `CCOC(=O)Cc1oc2c(c1-c1ccc(C)cc1)C(=O)c1ccccc1C2=O`, for which the IC50 with PC-3, in the test on HCT-116, with HL-60, with SF-295, in the test with NCI-H460 and in the test with L929 was greater than 13.4 µM each time. In the test on PBMC, the IC50 is greater than 13.4 µM.

With `CCOC(=O)Cc1oc2c(c1-c1cccs1)C(=O)c1ccccc1C2=O`, the IC50 is greater than 27.3 µM with PC-3; 13.7 µM in the test with HCT-116; 5.91 µM in the test with HL-60; greater than 27.3 µM in the test with SF-295; 9.09 µM with NCI-H460; greater than 27.3 µM in the test with L929. Besides, the IC50 in the test on PBMC is greater than 27.3 µM.

Turning to `CCOC(=O)Cc1c(-c2ccc(C)cc2)c2c(n1-c1ccc(OC)cc1)C(=O)c1ccccc1C2=O`, the IC50 with PC-3 was greater than 10.4 µM; with HCT-116, greater than 10.4 µM; in the test on HL-60, 3.36 µM; in the test on SF-295 it was greater than 10.4 µM; in the test on NCI-H460 it was greater than 10.4 µM; with L929, greater than 10.4 µM. For the same compound, the IC50 in the test on PBMC was greater than 10.4 µM.

Regarding `CCOC(=O)Cc1c(-c2ccccc2)c2c(n1-c1ccc(C)cc1)C(=O)c1ccccc1C2=O`, the IC50 in the test on PC-3, with HCT-116, with HL-60, in the test on SF-295, with NCI-H460 and with L929 was greater than 11.1 µM in each case. The IC50 with PBMC is greater than 11.1 µM.

As for `COc1ccc(-c2cn(-c3ccc(Cl)cc3)c3c2C(=O)c2ccccc2C3=O)cc1`, the IC50 with PC-3, in the test on HCT-116, in the test on HL-60, in the test with SF-295, with NCI-H460 and with L929 was greater than 12.6 µM in each case. Moreover, the IC50 with PBMC was greater than 12.6 µM.

`CCOC(=O)Cc1c(-c2cc(OC)c(OC)c(OC)c2)c2c(n1-c1cccc(Br)c1)C(=O)c1ccccc1C2=O`: the IC50 in the test with PC-3, in the test on HCT-116, with HL-60, in the test with SF-295, in the test on NCI-H460 and in the test with L929 was greater than 8.29 µM each time. Besides, the IC50 in the test with PBMC was greater than 8.29 µM.

Turning to `CCCCn1cc(-c2ccc(Cl)cc2)c2c1C(=O)c1ccccc1C2=O`, the IC50 in the test with PC-3, in the test with HCT-116, with HL-60 and in the test with L929 was greater than 13.8 µM each time.

Regarding `CCOC(=O)Cc1oc2c(c1-c1ccc(Cl)cc1)C(=O)c1ccccc1C2=O`, the IC50 is greater than 12.7 µM with PC-3; greater than 12.7 µM in the test on HCT-116; 10.2 µM in the test with HL-60; greater than 12.7 µM in the test on SF-295; greater than 12.7 µM in the test with NCI-H460; greater than 12.7 µM in the test on L929. Besides, the IC50 in the test with PBMC is greater than 12.7 µM.

Regarding `Cc1ccc(-c2cn(-c3cccc(Br)c3)c3c2C(=O)c2ccccc2C3=O)cc1`, the IC50 in the test with PC-3, in the test with HCT-116, in the test on HL-60, with SF-295, in the test with NCI-H460 and in the test with L929 was greater than 13.2 µM in each case. Besides, in the test with PBMC, the 50% inhibitory concentration (IC50) was greater than 13.2 µM.

With `CCOC(=O)Cc1c(-c2ccco2)c2c(n1-c1ccccc1)C(=O)c1ccccc1C2=O`, the IC50 with PC-3, with HCT-116, in the test with HL-60, with SF-295, in the test on NCI-H460 and in the test with L929 was greater than 11.8 µM in each case. In addition, in the test with PBMC, the IC50 was greater than 11.8 µM.

Consider `CCOC(=O)Cc1c(-c2cccs2)c2c(n1-c1ccccc1)C(=O)c1ccccc1C2=O`, for which the IC50 in the test on PC-3 was greater than 11.3 µM; with HCT-116 it was greater than 11.3 µM; in the test on HL-60, 2.63 µM; in the test with SF-295, greater than 11.3 µM; with NCI-H460 it was greater than 11.3 µM; in the test with L929, greater than 11.3 µM. For the same compound, in the test with PBMC, the IC50 was greater than 11.3 µM.

Turning to `CCOC(=O)Cc1oc2c(c1-c1cc(OC)c(OC)c(OC)c1)C(=O)c1ccccc1C2=O`, the IC50 in the test with PC-3 is 8.61 µM; with HCT-116 it was greater than 11.1 µM; in the test with HL-60, 4.01 µM; in the test with SF-295 it was 10.3 µM; in the test on NCI-H460, greater than 11.1 µM; in the test with L929, greater than 11.1 µM. Further, the IC50 in the test on PBMC was greater than 11.1 µM.

Take `Cc1ccc(-c2cn(-c3ccc(C)cc3)c3c2C(=O)c2ccccc2C3=O)cc1`: the IC50 with PC-3, in the test on HCT-116, in the test with HL-60, in the test with SF-295, with NCI-H460 and in the test with L929 was greater than 11.3 µM throughout. The IC50 in the test on PBMC is greater than 11.3 µM.

On to `CCOC(=O)Cc1oc2c(c1-c1ccco1)C(=O)c1ccccc1C2=O`, for which the IC50 with PC-3, with HCT-116, with HL-60, in the test on SF-295, in the test on NCI-H460 and in the test with L929 was greater than 14.3 µM in each case. Further, the IC50 in the test on PBMC is greater than 14.3 µM.

For `CCOC(=O)Cc1oc2c(c1-c1ccc(OC)cc1)C(=O)c1ccccc1C2=O`, the IC50 in the test on PC-3, in the test on HCT-116, in the test with HL-60, with SF-295, with NCI-H460 and in the test on L929 was greater than 12.8 µM throughout. The concentration for half-maximal inhibition (IC50) with PBMC is greater than 12.8 µM.

On to `COc1ccc(-n2cc(-c3ccco3)c3c2C(=O)c2ccccc2C3=O)cc1`, for which the IC50 in the test on PC-3, with HCT-116, in the test with HL-60, in the test on SF-295, in the test with NCI-H460 and in the test on L929 was greater than 13.5 µM throughout. Further, the IC50 with PBMC is greater than 13.5 µM.

`COc1ccc(-c2cn(-c3ccc(OC)cc3)c3c2C(=O)c2ccccc2C3=O)cc1`: the IC50 with PC-3, in the test with HCT-116, with HL-60, with SF-295, in the test with NCI-H460 and in the test on L929 was greater than 12.2 µM in each case. For the same compound, the IC50 in the test on PBMC was greater than 12.2 µM.

In the case of `CCOC(=O)Cc1oc2c(c1-c1cccc3ccccc13)C(=O)c1ccccc1C2=O`, the half-maximal inhibitory concentration (IC50) was greater than 12.2 µM with PC-3; greater than 12.2 µM with HCT-116; 6.69 µM with HL-60; greater than 12.2 µM in the test on SF-295; greater than 12.2 µM with NCI-H460; greater than 12.2 µM in the test with L929. Moreover, the IC50 with PBMC was greater than 12.2 µM.

Turning to `CCOC(=O)Cc1c(-c2ccc(C)cc2)c2c(n1-c1ccc(C)cc1)C(=O)c1ccccc1C2=O`, the IC50 in the test with PC-3, in the test on HCT-116, with HL-60, in the test on SF-295, in the test on NCI-H460 and in the test on L929 was greater than 10.8 µM in each case. Also, the IC50 with PBMC is greater than 10.8 µM.
